From ChEMBL document CHEMBL3046679, “Design, synthesis, and biological activities of arylmethylamine substituted chlorotriazine and methylthiotriazine compounds” (J Agric Food Chem, 2011)
Active and inactive are the calls of the source. The calls are words filed in the database; no cut-off is given here.

How the values were obtained:
[1] = test system: Aphididae; experiment: Insecticidal activity against Aphididae (aphids) assessed as mortality at 1000 ppm by leaf-disk assay; type: functional, organism-based
In short: (§1)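 Leaf-disk assay at 1000 ppm, three replicates. Plates kept 5–9 days in controlled-environment cabinets. Mortality judged against untreated wells: 99 for significant mortality, 0 otherwise. Values are the mean of three; thiamethoxam and indoxacarb used as positive controls.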

[2] = test system: Phytophthora infestans; experiment: Fungicidal activity against Phytophthora infestans assessed as inhibition of mycelia growth at 200 ppm; type: functional, organism-based
[3] = test system: Alternaria solani; experiment: Fungicidal activity against Alternaria solani assessed as inhibition of mycelia growth at 2 ppm; type: functional, organism-based
In short: (§2)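 Mycelial growth test in 96-well plates: compound incorporated into artificial growth medium at 2 ppm, two replicates per rate. Each well scored 99 for complete, 55 for partial or 0 for no inhibition. Values are the mean across replicates; azoxystrobin and prochloraz used as positive controls.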

[4] = test system: Brassica napus; experiment: Herbicidal activity against Brassica napus (oilseed rape) at 1.5 kg/ha preemergence treatment measured after 10 days by glasshouse test; type: functional; conditions: pre-emergence, 240 h
In short: (§3)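 Glasshouse pre/postemergence test, each treatment in triplicate. Above-ground fresh weight measured 10 days after treatment. Result expressed as percent inhibition versus control, from 0 (no control) to 100 (complete control); glyphosate used as positive control.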

[5] = test system: Pythium dissimile; experiment: Fungicidal activity against Pythium dissimile assessed as inhibition of mycelia growth at 2 ppm; type: functional, organism-based; in short: as §2
[6] = test system: Brassica napus; experiment: Herbicidal activity against Brassica napus (oilseed rape) at 1.5 kg/ha postemergence treatment measured after 10 days by glasshouse test; type: functional; conditions: post-emergence, 240 h; in short: as §3
[7] = test system: Echinochloa crus-galli; experiment: Herbicidal activity against Echinochloa crus-galli (barnyard grass) at 1.5 kg/ha postemergence treatment measured after 10 days by glasshouse test; type: functional; conditions: post-emergence, 240 h; in short: as §3
[8] = test system: Echinochloa crus-galli; experiment: Herbicidal activity against Echinochloa crus-galli (barnyard grass) at 1.5 kg/ha preemergence treatment measured after 10 days by glasshouse test; type: functional; conditions: pre-emergence, 240 h; in short: as §3
[9] = test system: Heliothis virescens; experiment: Insecticidal activity against Lepidoptera Heliothis virescens (tobacco budworm) assessed as mortality at 1000 ppm by leaf-disk assay; type: functional, organism-based; in short: as §1
[10] = test system: Fusarium graminearum; experiment: Fungicidal activity against Fusarium graminearum assessed as inhibition of mycelia growth at 2 ppm; type: functional, organism-based; in short: as §2
[11] = test system: Zymoseptoria tritici; experiment: Fungicidal activity against Zymoseptoria tritici assessed as inhibition of mycelia growth at 100 ppm; type: functional, organism-based
[12] = test system: Amaranthus retroflexus; experiment: Herbicidal activity against Amaranthus retroflexus assessed as growth inhibition at 1 kg/ha postemergence treatment by glasshouse test; type: functional; conditions: post-emergence, read-out: GI
In short: (§4)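 Glasshouse screen with pre- or postemergence application at 1.0 kg/ha. Result given as percent inhibition of plant growth; norflurazon and glyphosate used as controls.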

[13] = test system: Arabidopsis thaliana; experiment: Herbicidal activity against Arabidopsis thaliana assessed as growth inhibition at 10 ppm by 96-well plate test; type: functional; conditions: read-out: GI
In short: (§5)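 96-well plate herbicide screen: Arabidopsis thaliana at 10 ppm and Poa annua at 32 ppm, two replicates. Plates incubated seven days in a controlled-environment cabinet. Each replicate scored 0 (no visible effect) or 99 (herbicidal effect); values are the mean of the two. Atrazine used as reference.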

[14] = test system: Lolium perenne; experiment: Herbicidal activity against Lolium perenne (perennial ryegrass) assessed as growth inhibition at 1 kg/ha postemergence treatment by glasshouse test; type: functional; conditions: post-emergence, read-out: GI; in short: as §4
[15] = test system: Poa annua; experiment: Herbicidal activity against Poa annua assessed as growth inhibition at 32 ppm by 96-well plate test; type: functional; conditions: read-out: GI; in short: as §5
[16] = test system: Lolium perenne; experiment: Herbicidal activity against Lolium perenne (perennial ryegrass) assessed as growth inhibition at 1 kg/ha preemergence treatment by glasshouse test; type: functional; conditions: pre-emergence, read-out: GI; in short: as §4
[17] = test system: Amaranthus retroflexus; experiment: Herbicidal activity against Amaranthus retroflexus assessed as growth inhibition at 1 kg/ha preemergence treatment by glasshouse test; type: functional; conditions: pre-emergence, read-out: GI; in short: as §4
[18] = test system: Stellaria media; experiment: Herbicidal activity against Stellaria media assessed as growth inhibition at 1 kg/ha preemergence treatment by glasshouse test; type: functional; conditions: pre-emergence, read-out: GI; in short: as §4
[19] = test system: Digitaria sanguinalis; experiment: Herbicidal activity against Digitaria sanguinalis (hairy crabgrass) assessed as growth inhibition at 1 kg/ha preemergence treatment by glasshouse test; type: functional; conditions: pre-emergence, read-out: GI; in short: as §4
[20] = test system: Botrytis cinerea; experiment: Fungicidal activity against Botryotinia fuckeliana assessed as inhibition of mycelia growth at 2 ppm; type: functional, organism-based; in short: as §2
[21] = test system: Stellaria media; experiment: Herbicidal activity against Stellaria media assessed as growth inhibition at 1 kg/ha postemergence treatment by glasshouse test; type: functional; conditions: post-emergence, read-out: GI; in short: as §4
[22] = test system: Digitaria sanguinalis; experiment: Herbicidal activity against Digitaria sanguinalis (hairy crabgrass) assessed as growth inhibition at 1 kg/ha postemergence treatment by glasshouse test; type: functional; conditions: post-emergence, read-out: GI; in short: as §4

| SMILES | inhibition [2] | inhibition [3] | inhibition at 1500 g/ha [4] | inhibition [5] | inhibition at 1500 g/ha [6] | inhibition at 1500 g/ha [7] | inhibition at 1500 g/ha [8] | mortality [9] | inhibition [10] | inhibition of growth at 1000 g/ha [12] | inhibition of growth at 10 ppm [13] | inhibition of growth at 1000 g/ha [14] | inhibition of growth at 32 ppm [15] | inhibition of growth at 1000 g/ha [16] | inhibition of growth at 1000 g/ha [17] | inhibition of growth at 1000 g/ha [18] | inhibition of growth at 1000 g/ha [19] | inhibition of growth at 1000 g/ha [21] | inhibition of growth at 1000 g/ha [22] | further results |
| --- | --- | --- | --- | --- | --- | --- | --- | --- | --- | --- | --- | --- | --- | --- | --- | --- | --- | --- | --- | --- |
| CC(C)Nc1nc(Cl)nc(NCc2cc(-c3ccccc3)no2)n1 | inactive | inactive | 20.1% | inactive | 42.4% | 17.7% | 4.3% | Active | inactive |  |  |  |  |  |  |  |  |  |  | mortality [1]: inactive |
| CSc1nc(NCc2ccc(Cl)nc2)nc(NC(C)C)n1 | inactive | inactive | 100% | inactive | 100% | 88.6% | 88.6% | inactive | inactive | 70% | 99% | 50% | 0% | 10% | 100% | 90% | 0% | 100% | 90% | inhibition [11]: inactive; inhibition [20]: Active |
| CC(C)Nc1nc(Cl)nc(NCC2CCCO2)n1 (stereo not given) |  |  | 100% |  | 100% | 41.3% | 46.4% |  |  |  |  |  |  |  |  |  |  |  |  |  |
| CNc1cnn(-c2cccc(C(F)(F)F)c2)c(=O)c1Cl [NORFLURAZONE] |  |  |  |  |  |  |  |  |  |  | 99% |  | 99% |  |  |  |  |  |  |  |
| CSc1nc(NCc2cnc(Br)s2)nc(NC(C)C)n1 |  |  | 87.1% |  | 100% | 92% | 74.6% |  |  |  |  |  |  |  |  |  |  |  |  |  |
| O=C(O)CNCP(=O)(O)O [GLYPHOSATE] |  |  |  |  |  |  |  |  |  | 90% |  | 80% |  | 0% | 90% | 0% | 0% | 80% | 90% |  |
| CCNc1nc(Cl)nc(NC(C)C)n1 [ATRAZINE] | inactive | inactive | 100% | inactive | 100% | 100% | 100% | inactive | inactive | 100% | 99% | 100% | 0% | 80% | 100% | 90% | 0% | 100% | 70% | inhibition [20]: inactive |
| CCNc1nc(NC(C)C)nc(SC)n1 [AMETRYNE] | inactive | inactive | 100% | inactive | 100% | 100% | 100% | inactive | inactive | 100% | 99% | 100% | 0% | 90% | 100% | 90% | 90% | 100% | 100% | inhibition [11]: inactive; mortality [1]: inactive |
